Laboratory results as given in ChEMBL document CHEMBL1145842, “A selective human H(4)-receptor agonist: (-)-2-cyano-1-methyl-3-[(2R,5R)-5- [1H-imidazol-4(5)-yl]tetrahydrofuran-2-y] methylguanidine” (J Med Chem, 2003).
pEC50, pKi: −log10 of the molar value. Active and inactive are the calls of the source. The rule behind the calls is not given here.

Tests used:
[1] = molecular target: T1, Histamine H3 receptor (Homo sapiens, UniProt Q9Y5N1); experiment: Histamine H3 receptor competition binding using [3H]Na-methylhistamine
T1 sequence (Q9Y5N1 whole entry): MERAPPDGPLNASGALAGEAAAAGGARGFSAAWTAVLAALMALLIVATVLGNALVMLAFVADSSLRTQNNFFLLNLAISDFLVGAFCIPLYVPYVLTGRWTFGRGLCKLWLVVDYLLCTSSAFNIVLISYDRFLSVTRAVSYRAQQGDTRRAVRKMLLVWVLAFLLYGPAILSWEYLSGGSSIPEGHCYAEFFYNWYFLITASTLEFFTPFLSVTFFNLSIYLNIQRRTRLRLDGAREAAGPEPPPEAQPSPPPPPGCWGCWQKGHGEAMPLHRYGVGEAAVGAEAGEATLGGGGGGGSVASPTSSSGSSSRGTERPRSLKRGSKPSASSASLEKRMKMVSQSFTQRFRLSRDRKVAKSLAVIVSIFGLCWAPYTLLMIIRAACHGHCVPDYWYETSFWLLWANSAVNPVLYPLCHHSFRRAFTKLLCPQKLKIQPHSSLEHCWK

[2] = molecular target: T1, Histamine H3 receptor; experiment: Inhibition of the forskolin-stimulated cAMP production in SK-N-MC cells expressing human Histamine H3 receptor; type: functional, cell-based
[3] = molecular target: T1, Histamine H3 receptor; experiment: Efficacy measured for human Histamine H3 receptor relative to histamine; type: functional
[4] = molecular target: T2, Histamine H4 receptor (Homo sapiens, UniProt Q9H3N8); experiment: Inhibition of the forskolin-stimulated cAMP production in SK-N-MC cells expressing human Histamine H4 receptor; type: functional, cell-based
T2 sequence (Q9H3N8 whole entry): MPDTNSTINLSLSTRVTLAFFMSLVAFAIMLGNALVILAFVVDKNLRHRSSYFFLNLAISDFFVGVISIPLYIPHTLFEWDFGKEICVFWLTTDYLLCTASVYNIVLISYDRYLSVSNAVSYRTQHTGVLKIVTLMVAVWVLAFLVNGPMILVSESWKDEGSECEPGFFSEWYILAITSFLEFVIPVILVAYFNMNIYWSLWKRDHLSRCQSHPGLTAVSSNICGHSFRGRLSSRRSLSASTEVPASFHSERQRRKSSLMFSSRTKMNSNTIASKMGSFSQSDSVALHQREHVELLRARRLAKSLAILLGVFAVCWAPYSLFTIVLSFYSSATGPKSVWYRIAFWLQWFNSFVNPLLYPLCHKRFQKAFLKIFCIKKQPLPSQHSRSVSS

[5] = molecular target: T2, Histamine H4 receptor; experiment: Histamine H4 receptor competition binding using [3H]Na-methylhistamine
[6] = molecular target: T2, Histamine H4 receptor; experiment: Efficacy measured for human Histamine H4 receptor relative to histamine; type: functional
[7] = molecular target: T1, Histamine H3 receptor; experiment: Compound was tested for H3 receptor competition binding using [3H]- Na-methylhistamine
In short: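 Homogenates of SK-N-MC cells stably expressing human H3 receptor, in 50 mM Na2HPO4 pH 7.4, incubated 1 h at 37 °C with 1.0 nM [3H]Nα-methylhistamine with or without competitor. Filtration through GF/C filters pretreated with 0.3% polyethylenimine, three washes with ice-cold 25 mM Tris-HCl, 145 mM NaCl pH 7.4, then scintillation counting.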

[8] = molecular target: T1, Histamine H3 receptor; experiment: Inhibition of the forskolin-stimulated cAMP production in SK-N-MC cells expressing human Histamine H3 receptor; Not effective; type: functional, cell-based

Row | SMILES | pKi [1] | pEC50 [2] | Efficacy [3] | pEC50 [4] | pKi [5] | Efficacy [6] | pKi [7] | NE [8]
1 | NC[C@@H]1CC[C@H](c2c[nH]cn2)O1 (single isomer, unassigned) | 5.69 | 6.11 | 1.06 | 5.26 | 5.60 | 0.88 |  | 
2 | C/N=C(\NC#N)NC[C@@H]1CC[C@H](c2c[nH]cn2)O1 (single isomer, unassigned) |  |  | 0.43 | 6.65 | 6.65 | 1.01 |  | 
3 | NC[C@H]1C=C[C@@H](c2c[nH]cn2)O1 (single isomer, unassigned) |  | < 4.00 |  | 4.12 | 4.92 | 0.71 | 4.70 | 
4 | NC[C@H]1CC[C@H](c2c[nH]cn2)O1 [IMIFURAMINE] | 6.64 | 7.35 | 1.04 | 5.70 | 6.05 | 0.7 |  | 
5 | NC[C@@H]1C=C[C@H](c2c[nH]cn2)O1 (single isomer, unassigned) | 4.94 | 4.57 | 0.93 | 4.39 | 4.66 | 0.74 |  | 
6 | NC[C@H]1CC[C@@H](c2c[nH]cn2)O1 (single isomer, unassigned) | 5.77 | 6.09 | 0.95 | 5.12 | 5.19 | 1.02 |  | 
7 | c1ccc(COC[C@@H]2CC[C@H](c3c[nH]cn3)O2)cc1 | 6.48 | 6.72 | 1.06 | 6.87 | 6.36 | 0.91 |  | 
8 | NC[C@@H]1C=C[C@@H](c2c[nH]cn2)O1 | 5.60 | 5.55 | 0.75 | 4.07 | < 4.00 | 0.85 |  | 
9 | c1ccc(COC[C@H]2CC[C@H](c3c[nH]cn3)O2)cc1 | 6.61 | 7.04 | 0.97 | 6.13 | 5.98 | 0.46 |  | 
10 | NC[C@@H]1CC[C@@H](c2c[nH]cn2)O1 | 6.66 | 6.98 | 0.91 | 4.51 | 4.89 | 0.6 |  | 
11 | C/N=C(\NC#N)NC[C@H]1CC[C@@H](c2c[nH]cn2)O1 (single isomer, unassigned) |  |  | < 0.1 |  |  | 1.07 |  | inactive
12 | c1ccc(COC[C@@H]2CC[C@@H](c3c[nH]cn3)O2)cc1 |  | 5.02 | 0.66 | 4.89 | 4.67 | 0.49 | 4.98 | 
13 | C/N=C(\NC#N)NC[C@H]1CC[C@H](c2c[nH]cn2)O1 |  |  | 0.79 | 7.11 | 6.90 |  |  | 
14 | C/N=C(\NC#N)NC[C@@H]1CC[C@@H](c2c[nH]cn2)O1 |  |  |  | 4.67 | 4.69 | 1.06 |  | 
15 | c1ccc(COC[C@H]2CC[C@@H](c3c[nH]cn3)O2)cc1 | 5.16 | 5.01 | 0.86 | 4.94 | 4.87 | 0.82 |  | 
16 | NC[C@H]1C=C[C@H](c2c[nH]cn2)O1 | 5.99 | 6.57 | 1 | 4.62 | 4.93 | 0.76 |  | 
